Source: PubChem
M1 ag – activates human CHRM1 receptor; P11229; CHO-K1 hM1, Fluo-8 calcium fluorescence, agonist mode; 0% DMSO, 100% acetylcholine EC100; activation, % at 3 µM; 0.33% of 360,000 active;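 active = activation above the run's mean compound activation plus 3 SD, cut at about 16% in these data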;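 note: peak over basal fluorescence ratio within a 140 s kinetic read after compound addition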
TAAR1 antag – human TAAR1 antagonism. CHO RD-HGA16 TAAR1, Fluo-8 calcium fluorescence, antagonist. Q96RJ0. inhibition, % at 3 µM. 1.5% of 360,000 active;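 active = inhibition above a per-plate cutoff, the mean inhibition of test compounds on that plate plus 3 SD, cut at about 49% in these data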
Target sequence (Q96RJ0 whole entry, looked up): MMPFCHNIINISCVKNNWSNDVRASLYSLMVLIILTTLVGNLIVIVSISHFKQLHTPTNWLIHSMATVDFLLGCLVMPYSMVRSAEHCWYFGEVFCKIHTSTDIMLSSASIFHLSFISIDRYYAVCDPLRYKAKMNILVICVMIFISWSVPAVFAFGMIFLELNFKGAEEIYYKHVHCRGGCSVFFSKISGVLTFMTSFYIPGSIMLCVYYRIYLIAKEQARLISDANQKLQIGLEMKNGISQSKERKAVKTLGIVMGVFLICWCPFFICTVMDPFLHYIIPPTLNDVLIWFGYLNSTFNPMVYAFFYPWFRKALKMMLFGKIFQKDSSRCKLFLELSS
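Test system – hTAAR1-expressing CHO RD-HGA16 cells, Gα16-coupled · Reagent – β-PEA at EC80 concentration, post-compound challenge · Compound dosing – 3 µM, single point · Timing – 140 s kinetic read after compound, 140 s after agonist · Detection – Fluo-8 intracellular calcium dye fluorescence, real-time kinetic reads · Control set – DMSO and EC80 PEA controls · Repeats – n of 1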
TAAR1 agonist – human TAAR1 agonism; CHO RD-HGA16 TAAR1, Fluo-8 calcium fluorescence; vehicle wells 0%, saturating PEA agonist 100%; activation, % at 3 µM; 0.99% of 360,000 active;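 active = activation above the mean activation of all test compounds in the run plus 3 SD, cut at about 38% in these data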
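Benchmarks: low control DMSO, high control PEA (EC100); System: CHO RD-HGA16 cells carrying human TAAR1 plus Gα16; Detection: Fluo-8 fluorescence, 5 s baseline then 140 s kinetic read; Schedule: 17-24 h plating, Fluo-8 75 min 37 °C, 30 min RT; Read-out basis: % activation from peak over basal fluorescence ratio, DMSO-to-PEA scaled.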
CHRM1 PAM – potentiates human M1 receptor response to acetylcholine; P11229; CHO-K1 hM1, Fluo-8 calcium fluorescence, ACh EC20; 0% = ACh EC20, 100% = maximal ACh; AID 588819; activation, % at 3 µM; 0.088% of 360,000 active; in the data active = activation above about 19%, passing the limit was not always enough
m5-HT2A agonist – activates the mouse 5-HT2A serotonin receptor. AID 624169. 0.66% of 360,000 active. activation, % at 7.6 µM. CHO-K1 mHTR2A beta-arrestin complementation, luminescence; percent of 30 µM serotonin response. P35363;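 active = activation above a run cutoff, the mean activation of all tested compounds plus 3 SD, cut at about 14% in these data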
CHRM1 antagonist – human CHRM1 antagonism; P11229; CHO-K1 hM1, Fluo-8 calcium fluorescence, ACh EC80 antagonist; inhibition, % at 3 µM; 1.3% of 360,000 active; AID 588852;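 active = percent inhibition above its own plate's cutoff, namely the mean of that plate's compound wells plus 3 SD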;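 note: peak over basal fluorescence ratio during 140 s after agonist addition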
OPRM1 ag – OPRM1 agonism in mouse HTR2A counterscreen; shares compounds with m5-HT2A agonist; U2OS OPRM1 beta-arrestin PathHunter, luminescence; DMSO 0%, DAMGO 9.3 µM 100%; activation, % at 9.3 µM; 5.3% of 2,300 active; AID 624380;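 active = mean activation above the mean of DMSO-only wells plus 3 SD, cut at about 0.5% in these data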
m5-HT2A ag conf – confirmation of mouse HTR2A serotonin receptor agonists; shares compounds with m5-HT2A agonist; activation, % at 7.6 µM; CHO-K1 PathHunter beta-arrestin recruitment, luminescence; DMSO 0%, 30 µM serotonin 100%; 19% of 2,300 active;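 active = mean activation across triplicates above the hit threshold derived in the original primary screen, cut at about 15% in these data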
Hits are given with their value; 0 = inactive; - = not tested or not shown. In the library only some 3.9% were active in any assay of this set; here they are far more common.

SMILES	M1 ag	TAAR1 antag	TAAR1 agonist	CHRM1 PAM	m5-HT2A agonist	CHRM1 antagonist	OPRM1 ag	m5-HT2A ag conf
CCCc1ccc(-c2cc(NC(=O)Cc3c[nH]c4ccccc34)ccc2Nc2cccnc2)cc1	-	0	0	-	-	-	-	-
COc1ccc(NC(=O)CSc2ccc(-c3ccccn3)nn2)cc1OC	0	0	0	0	35.5	0	0	107.4
COc1ccc(OCC(=O)NC(=S)NNC(=O)COc2ccc(Br)cc2Cl)cc1	0	0	0	0	16.2	0	0	0
CCCCCOC(=O)C1=C(C)Nc2nnnn2C1c1ccccc1Cl (configuration not stated)	0	0	0	0	19.3	0	0.5	0
COC(=O)[C@H]1C[C@H](OC(=O)Nc2c(C)noc2C)[C@@]2(O)CN(S(=O)(=O)c3ccc(C)cc3)CC2[C@H]1C(=O)OC (some centres not stated)	0	0	0	0	16.0	0	0	0
Cc1ccc(-c2nn(-c3cccc(F)c3)cc2CN2CCN(c3ccccn3)CC2)o1	0	0	0	0	0	0	-	-
COc1ccc(S(=O)(=O)N(CC(=O)NCCSc2ccccn2)c2ccccc2)cc1	0	0	0	0	0	0	-	-
O=C(Cc1nc2ccccc2[nH]1)c1ccc(Br)cc1	0	0	0	0	0	0	-	-
O=C(CNC(=O)c1ccco1)NNC(=O)c1cccc(Cl)c1	0	0	0	0	0	0	-	-
CCOC(=O)C1=C(COC(=O)/C=C/c2ccc(OC)c(OC)c2)NC(=O)NC1C (configuration not stated)	0	0	0	0	0	0	-	-
CC(=O)c1sc(NC(=O)c2cc(S(=O)(=O)N3CCOCC3)ccc2F)nc1C	0	0	0	0	15	0	0	0
Cc1ccc2[nH]c(=O)c(CN(CC3COCCO3)C(=O)Nc3ccccc3F)cc2c1 (configuration not stated)	0	0	0	0	0	0	-	-
CN(C(=O)c1cccc(NC(=O)Cc2ccc(NC(=O)C3CCCN(C(=O)CCc4ccccc4)C3)cc2)c1)C1CCC1 (configuration not stated)	0	0	0	0	0	0	-	-
COc1ccc(Nc2ncc(C(=O)O)c3ccccc23)cc1	0	0	0	0	0	0	-	-
CC(=O)Nc1ccc(SCCN2CC[C@@H](O)CCC2=O)cc1	0	0	0	0	30.1	0	0	0
Cc1cc(C)c(S(=O)(=O)N2CCCCC2CCNC(=O)C(=O)NCc2ccccn2)c(C)c1 (configuration not stated)	0	0	0	0	0	0	-	-
Cc1nc2cc(Cl)c([N+](=O)[O-])cc2s1	0	0	0	0	19	0	0	0
COc1cc2c3nnc(-c4ccc(F)cc4)c-3cn(Cc3ccccc3)c2cc1OC	0	0	0	0	25	0	0	0
CCOC1=C2[C@@H](CN(S(=O)(=O)c3ccc(C)cc3)[C@H]2c2ccc(Cl)cc2)[C@H]2C(=O)N(c3ccccc3)C(=O)[C@H]2C1	0	0	0	0	21	0	0	0
O=S1(=O)N[C@@H](Cc2ccccc2)COc2cc(N3CCC[C@@H]3CO)ccc21	-	0	0	-	0	-	-	-
Cc1cc2c3c(c1C)C1(C(=O)N3C(C)(C)CC2C)C(C#N)=C(N)Oc2cc(O)ccc21 (configuration not stated)	0	0	0	0	25	0	0	0
O=C(/C=C/c1ccccc1)N1CCN(c2cccc(Cl)n2)CC1	0	0	0	0	0	0	-	-
Cc1nc(NC2CCCCC2)c2nnn(Cc3ccccc3Cl)c2n1	0	0	0	0	0	0	-	-
Cc1ccc(-c2cc(C(=O)Nc3ccc(S(=O)(=O)Nc4ncccn4)cc3)[nH]n2)c(O)c1C	0	0	0	0	0	0	-	-
O=[N+]([O-])c1ccc(N2CCc3ccccc3C2)cc1	0	0	0	0	0	0	-	-
Cc1ccc(C)c(NC(=O)Cc2nc(CCl)cs2)c1	0	0	0	0	0	0	-	-
C/C(=N/NC(=O)CN1CCN(Cc2ccccc2)CC1)c1ccc([N+](=O)[O-])cc1	0	0	0	0	0	0	-	-
